From ChEMBL document CHEMBL5036376, “C20-nor-Abietane and Three Abietane Diterpenoids from Plectranthus mutabilis Leaves as P-Glycoprotein Modulators” (ACS Med Chem Lett, 2022)

What was measured:
[1] = molecular target: T1, ATP-dependent translocase ABCB1 (Homo sapiens, UniProt P08183); assay: Stimulation of P-gp in human multidrug resistant NCI-H460/R cells assessed as fluorescence activity ratio at 5 uM for 30 mins by Rho123 accumulation assay relative to control; details: nci-h460, 0.5 h
[2] = Selectivity index, ratio of IC50 for cytotoxicity against human MRC-5 cells to of IC50 for anticancer activity against human NCI-H460 cells; format: toxicity, cell-based; details: for selectivity ratio: MRC-5 cells versus NCI-H460 cells, read-out: Ratio IC50
How it was run: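 Selectivity index is the MRC-5 IC50 divided by the NCI-H460 IC50. Both come from MTT viability assays over 2–50 μM (compounds) or 2–50 μg/mL (extract).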

[3] = Selectivity index, ratio of mean fluorescence intensity for stimulation of P-gp in human multidrug resistant NCI-H460/R cells to mean fluorescence intensity for stimulation of P-gp in human NCI-H460 cells assessed as decrease in Rho123 accumulation at 5 uM for 30 mins; format: functional; details: 0.5 h
[4] = Selectivity index, ratio of mean fluorescence intensity for stimulation of P-gp in human multidrug resistant NCI-H460/R cells to mean fluorescence intensity for stimulation of P-gp in human NCI-H460 cells assessed as decrease in Rho123 accumulation at 10 uM for 72 mins; format: functional; details: 1.2 h
[5] = molecular target: T1, ATP-dependent translocase ABCB1; assay: Stimulation of P-gp in human multidrug resistant NCI-H460/R cells assessed as decrease in Rho123 accumulation by measuring mean fluorescence intensity at 10 uM incubated for 72 hrs followed by rhodamine 123 measured after 30 mins by flow cytometry; details: nci-h460, 72.5 h
How it was run: (§1)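 NCI-H460/R cells treated with the test agent for 72 h, then loaded with Rho123 for 30 min; intracellular mean fluorescence intensity (MFI) measured. References are untreated NCI-H460/R (MDR control) and parental NCI-H460 (sensitive control). FAR = MFI treated/MFI MDR control; SI = MFI treated × 100/MFI sensitive control; mean ± SE. Tariquidar is the P-gp inhibitor comparator.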

[6] = molecular target: T1, ATP-dependent translocase ABCB1; assay: Stimulation of P-gp in human multi drug resistant NCI-H460/R cells assessed as decrease in Rho123 accumulation by measuring mean fluorescence intensity at 10 uM incubated for 30 mins in presence of rhodamine 123by flow cytometry; details: nci-h460, 0.5 h
How it was run: (§2)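 NCI-H460/R (P-gp-overexpressing NSCLC) cells exposed to the test agent together with Rho123 for 30 min; mean fluorescence intensity (MFI) read. Untreated NCI-H460/R serve as MDR control and parental NCI-H460 as sensitive control. FAR = MFI treated/MFI MDR control; SI = MFI treated × 100/MFI sensitive control; mean ± SE. Tariquidar is the P-gp inhibition positive control.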

[7] = molecular target: T1, ATP-dependent translocase ABCB1; assay: Stimulation of P-gp in human multidrug resistant NCI-H460/R cells assessed as decrease in Rho123 accumulation by measuring mean fluorescence intensity at 5 uM incubated for 72 hrs followed by rhodamine 123 measured after 30 mins by flow cytometry; details: nci-h460, 72.5 h; how it was run: as §1
[8] = system: NCI-H460; assay: Anticancer activity against human multi-drug resistant NCI-H460/R cells assessed as reduction in cell viability measured after 72 hrs by MTT assay; format: functional, cell-based; details: NCI-H460, 72 h
How it was run: (§3)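 MTT read-out of metabolic activity (viability) in sensitive NSCLC NCI-H460, its P-gp-overexpressing MDR subline NCI-H460/R and normal embryonic lung fibroblasts MRC-5. Isolated diterpenes were tested at 2, 5, 10, 20 and 50 μM and acetone extract at 2, 5, 10, 20 and 50 μg/mL. IC50 was reported in μM for compounds and μg/mL for extract.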

[9] = Selectivity index, ratio of mean fluorescence intensity for stimulation of P-gp in human multidrug resistant NCI-H460/R cells to mean fluorescence intensity for stimulation of P-gp in human NCI-H460 cells assessed as decrease in Rho123 accumulation at 5 uM for 72 mins; format: functional; details: 1.2 h
[10] = system: MRC5; assay: Cytotoxicity against human MRC-5 cells assessed as reduction in cell viability measured after 72 hrs by MTT assay; format: cell-based; details: MRC5, 72 h; how it was run: as §3
[11] = molecular target: T1, ATP-dependent translocase ABCB1; assay: Stimulation of P-gp in human multidrug resistant NCI-H460/R cells assessed as fluorescence activity ratio at 5 uM for 72 mins by Rho123 accumulation assay relative to control; details: nci-h460, 1.2 h
[12] = molecular target: T1, ATP-dependent translocase ABCB1; assay: Stimulation of P-gp in human multidrug resistant NCI-H460/R cells assessed as fluorescence activity ratio at 10 uM for 72 mins by Rho123 accumulation assay relative to control; details: nci-h460, 1.2 h
[13] = Selectivity index, ratio of mean fluorescence intensity for stimulation of P-gp in human multidrug resistant NCI-H460/R cells to mean fluorescence intensity for stimulation of P-gp in human NCI-H460 cells assessed as decrease in Rho123 accumulation at 10 uM for 30 mins; format: functional; details: 0.5 h
[14] = molecular target: T1, ATP-dependent translocase ABCB1; assay: Stimulation of P-gp in human multi-drug resistant NCI-H460/R cells assessed as decrease in Rho123 accumulation by measuring mean fluorescence intensity at 5 uM incubated for 30 mins in presence of rhodamine 123 by flow cytometry; details: nci-h460, 0.5 h; how it was run: as §2
[15] = molecular target: T1, ATP-dependent translocase ABCB1; assay: Stimulation of P-gp in human multidrug resistant NCI-H460/R cells assessed as fluorescence activity ratio at 10 uM for 30 mins by Rho123 accumulation assay relative to control; details: nci-h460, 0.5 h
[16] = system: NCI-H460; assay: Anticancer activity against human NCI-H460 cells assessed as reduction in cell viability measured after 72 hrs by MTT assay; format: functional, cell-based; details: NCI-H460, 72 h; how it was run: as §3
[17] = Selectivity index, ratio of mean fluorescence intensity for stimulation of P-gp in human multidrug resistant NCI-H460/R cells to mean fluorescence intensity for stimulation of P-gp in human NCI-H460 cells assessed as decrease in Rho123 accumulation at 0.05 uM for […]; format: functional
[18] = molecular target: T1, ATP-dependent translocase ABCB1; assay: Stimulation of P-gp in human multidrug resistant NCI-H460/R cells assessed as fluorescence activity ratio at 0.05 uM […] by Rho123 accumulation assay relative to control; details: nci-h460, 1.2 h
[19] = molecular target: T1, ATP-dependent translocase ABCB1; assay: Stimulation of P-gp in human multi-drug resistant NCI-H460/R cells assessed as decrease in Rho123 accumulation by measuring mean fluorescence intensity at 50 uM incubated for 30 mins in presence of rhodamine 123 by flow cytometry; details: nci-h460, 0.5 h; how it was run: as §2
[20] = molecular target: T1, ATP-dependent translocase ABCB1; assay: Stimulation of P-gp in human multidrug resistant NCI-H460/R cells assessed as fluorescence activity ratio at 50 uM for 30 mins by Rho123 accumulation assay relative to control; details: nci-h460, 0.5 h
How it was run: (§4)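 Rho123 and test agent given together to NCI-H460/R cells for 30 min, then mean fluorescence intensity (MFI) read. FAR = MFI of treated MDR cells / MFI of untreated MDR cells. SI = (MFI of treated MDR cells × 100) / MFI of untreated sensitive NCI-H460 cells. Tariquidar was the P-gp inhibition control. Mean ± SE.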

[21] = molecular target: T1, ATP-dependent translocase ABCB1; assay: Stimulation of P-gp in human multidrug resistant NCI-H460/R cells assessed as decrease in Rho123 accumulation by measuring mean fluorescence intensity at 0.05 uM incubated for 72 hour followed by rhodamine 123 measured after 30 mins by flow cytometry; details: nci-h460, 72 h; how it was run: as §1
[22] = Selectivity index, ratio of mean fluorescence intensity for stimulation of P-gp in human multidrug resistant NCI-H460/R cells to mean fluorescence intensity for stimulation of P-gp in human NCI-H460 cells assessed as decrease in Rho123 accumulation at 50 uM for 30 mins; format: functional; details: 0.5 h; how it was run: as §4

T1 sequence (P08183 whole entry): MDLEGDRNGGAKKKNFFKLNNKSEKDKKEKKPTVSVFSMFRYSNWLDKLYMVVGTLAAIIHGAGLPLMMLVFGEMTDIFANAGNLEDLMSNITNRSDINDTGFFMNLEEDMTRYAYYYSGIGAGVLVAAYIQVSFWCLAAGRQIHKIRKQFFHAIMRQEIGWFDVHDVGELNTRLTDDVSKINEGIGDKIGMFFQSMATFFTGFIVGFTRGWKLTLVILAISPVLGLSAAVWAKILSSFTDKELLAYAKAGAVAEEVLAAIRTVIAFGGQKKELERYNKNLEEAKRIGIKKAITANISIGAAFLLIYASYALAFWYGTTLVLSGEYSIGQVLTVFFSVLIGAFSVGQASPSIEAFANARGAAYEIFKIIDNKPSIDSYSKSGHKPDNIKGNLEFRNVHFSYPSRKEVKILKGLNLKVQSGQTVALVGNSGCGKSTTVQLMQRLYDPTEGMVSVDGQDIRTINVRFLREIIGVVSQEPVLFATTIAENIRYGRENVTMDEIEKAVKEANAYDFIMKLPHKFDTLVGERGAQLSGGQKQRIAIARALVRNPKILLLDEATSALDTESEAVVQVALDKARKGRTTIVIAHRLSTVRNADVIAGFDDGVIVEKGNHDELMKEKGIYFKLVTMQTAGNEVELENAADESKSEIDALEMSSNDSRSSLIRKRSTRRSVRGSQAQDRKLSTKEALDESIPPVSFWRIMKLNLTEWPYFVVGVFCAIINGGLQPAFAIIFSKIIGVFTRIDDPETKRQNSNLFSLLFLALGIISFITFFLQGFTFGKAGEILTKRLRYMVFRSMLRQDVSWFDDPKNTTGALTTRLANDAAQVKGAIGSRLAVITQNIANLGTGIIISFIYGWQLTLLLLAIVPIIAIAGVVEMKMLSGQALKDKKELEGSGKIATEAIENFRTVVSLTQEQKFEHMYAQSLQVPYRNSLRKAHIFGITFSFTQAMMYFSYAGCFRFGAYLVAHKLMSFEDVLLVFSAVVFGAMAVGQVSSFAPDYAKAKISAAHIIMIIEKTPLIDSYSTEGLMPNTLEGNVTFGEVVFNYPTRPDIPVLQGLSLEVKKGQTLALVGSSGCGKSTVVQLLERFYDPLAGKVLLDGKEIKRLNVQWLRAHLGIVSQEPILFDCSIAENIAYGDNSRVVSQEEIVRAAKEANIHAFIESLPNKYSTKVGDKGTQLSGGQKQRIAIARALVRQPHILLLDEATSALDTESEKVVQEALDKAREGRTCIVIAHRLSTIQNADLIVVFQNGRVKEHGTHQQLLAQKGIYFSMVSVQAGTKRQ

| Compound | Ratio [1] | selectivity ratio [2] | Selectivity Index [3] | Selectivity Index [4] | Flu intensity [5] | Flu intensity [6] | Flu intensity [7] | IC50 [8] [µM] | Selectivity Index [9] | IC50 [10] [µM] | Ratio [11] | Ratio [12] | Selectivity Index [13] | Flu intensity [14] | Ratio [15] | IC50 [16] [µM] | also measured |
| --- | --- | --- | --- | --- | --- | --- | --- | --- | --- | --- | --- | --- | --- | --- | --- | --- | --- |
| CC(C)c1c(O)c(O)c2c(c1O)C(=O)C(O)=C1C(C)(C)CCC[C@@]12C | 2.45 | 2.5 | 58.52 | 4.43 | 109.7 | 253 | 173.5 | 14.5 | 7 | 35.5 | 0.21 | 0.14 | 11.76 | 1258.8 | 0.49 | 14.1 |  |
| CC(C)C1=C(O)C(=O)C2=C(C(=O)C(O)=C3C(C)(C)CCC[C@]23C)C1=O | 1.3 | 2 | 31.13 | 9.76 | 242 | 991.3 | 277.3 | 20.4 | 11.18 | 44.1 | 0.34 | 0.3 | 46.09 | 669.6 | 1.93 | 23 |  |
| CC(C)c1cc2c(c(O)c1O)[C@@]1(O)CCCC(C)(C)[C@@H]1C(=O)C2=O | 1.16 |  | 27.68 | 10.26 | 254.5 | 573 | 265.9 | > 50 | 10.72 | > 50 | 0.33 | 0.31 | 26.64 | 595.3 | 1.12 | > 50 | Ratio IC50 [2]: Not Active |
| CC(C)C1=C(O)C(=O)[C@@]23O[C@@]2(C(=O)C(O)=C2C(C)(C)CCC[C@@]23C)C1=O | 1.39 | 2 | 33.08 | 11.16 | 276.6 | 666.1 | 289.7 | 17.3 | 11.68 | 40.2 | 0.36 | 0.34 | 30.97 | 711.6 | 1.3 | 20.2 |  |
| COc1cccc2c1C(=O)c1c(O)c3c(c(O)c1C2=O)C[C@@](O)(C(=O)CO)C[C@@H]3O[C@H]1C[C@H](N)[C@H](O)[C@H](C)O1 [DOXORUBICIN] |  |  |  |  |  |  |  | 1.62 |  |  |  |  |  |  |  |  |  |
| CC(=O)O[C@H]1C(=O)[C@@]2(C)[C@H]([C@H](OC(=O)c3ccccc3)[C@]3(O)C[C@H](OC(=O)[C@H](O)[C@@H](NC(=O)c4ccccc4)c4ccccc4)C(C)=C1C3(C)C)[C@]1(OC(C)=O)CO[C@@H]1C[C@@H]2O [PACLITAXEL] |  | 872 |  |  |  |  |  | 0.117 |  | 0.523 |  |  |  |  |  | 0.0006 |  |
| COc1cc2c(cc1OC)CN(CCc1ccc(NC(=O)c3cc(OC)c(OC)cc3NC(=O)c3cnc4ccccc4c3)cc1)CC2 [TARIQUIDAR] |  |  |  |  |  |  |  |  |  |  |  |  |  |  |  |  | Selectivity Index [17]: 121.16; Ratio [18]: 3.7; Flu intensity [19]: 3004; Ratio [20]: 3.7; Flu intensity [21]: 3004; Selectivity Index [22]: 121.16 |
